Results taken from ChEMBL document CHEMBL1165943, “Design and synthesis of new anticancer pyrimidines with multiple-kinase inhibitory effect” (Bioorg Med Chem, 2010).

What was measured:
[1] = tested on: SR; experiment: Cytotoxicity against human SR cells assessed as cell growth at 0.001 uM after 48 hrs by sulforhodamine B assay; type: functional; conditions: read-out: Activity
[2] = tested on: NCI-H226; experiment: Cytotoxicity against human NCI-H226 cells assessed as cell growth at 10 uM after 48 hrs by sulforhodamine B assay; type: functional; conditions: NCI-H226, 48 h, read-out: Activity
[3] = tested on: NCI-H226; experiment: Cytotoxicity against human NCI-H226 cells assessed as cell growth at 100 nM after 48 hrs by sulforhodamine B assay; type: functional; conditions: NCI-H226, 48 h, read-out: Activity
[4] = tested on: PC-3; experiment: Cytotoxicity against human PC3 cells assessed as cell growth at 10 uM after 48 hrs by sulforhodamine B assay; type: functional; conditions: PC-3, 48 h, read-out: Activity
[5] = tested on: CCRF-CEM; experiment: Cytotoxicity against human CCRF-CEM cells assessed as cell growth at 10 uM after 48 hrs by sulforhodamine B assay; type: functional; conditions: read-out: Activity
[6] = tested on: HOP-92; experiment: Cytotoxicity against human HOP92 cells assessed as cell growth at 0.01 uM after 48 hrs by sulforhodamine B assay; type: functional; conditions: HOP-92, 48 h, read-out: Activity
[7] = tested on: SR; experiment: Growth inhibition of human SR cells after 48 hrs by sulforhodamine B assay; type: functional
How it was run: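 Cells grown in RPMI 1640 with 5% FBS and 2 mM L-glutamine, seeded at 5,000–40,000 cells/well according to doubling time. After 24 h, time-zero plates are TCA-fixed. Five concentrations (10-fold or ½log dilutions, DMSO stocks) are applied for 48 h at 37 °C, 5% CO₂. Cells are TCA-fixed, SRB-stained and read at 515 nm. IC₅₀ is taken from [(Ti−Tz)/(C−Tz)]×100 = 50.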

[8] = tested on: SK-MEL-28; experiment: Cytotoxicity against human SK-MEL-28 cells assessed as cell growth at 10 uM after 48 hrs by sulforhodamine B assay; type: functional; conditions: SK-MEL-28, 48 h, read-out: Activity
[9] = tested on: SK-MEL-28; experiment: Cytotoxicity against human SK-MEL-28 cells assessed as cell growth at 100 nM after 48 hrs by sulforhodamine B assay; type: functional; conditions: SK-MEL-28, 48 h, read-out: Activity
[10] = tested on: NCI-H23; experiment: Cytotoxicity against human NCI-H23 cells assessed as cell growth at 100 nM after 48 hrs by sulforhodamine B assay; type: functional; conditions: NCI-H23, 48 h, read-out: Activity
[11] = tested on: PC-3; experiment: Cytotoxicity against human PC3 cells assessed as cell growth at 1 uM after 48 hrs by sulforhodamine B assay; type: functional; conditions: PC-3, 48 h, read-out: Activity
[12] = tested on: PC-3; experiment: Cytotoxicity against human PC3 cells assessed as cell growth at 0.01 uM after 48 hrs by sulforhodamine B assay; type: functional; conditions: PC-3, 48 h, read-out: Activity
[13] = tested on: A549; experiment: Cytotoxicity against human A549 cells assessed as cell growth at 0.001 uM after 48 hrs by sulforhodamine B assay; type: functional; conditions: A549, 48 h, read-out: Activity
[14] = tested on: SR; experiment: Cytotoxicity against human SR cells assessed as cell growth at 0.01 uM after 48 hrs by sulforhodamine B assay; type: functional; conditions: read-out: Activity
[15] = tested on: HCC 2998; experiment: Cytotoxicity against human HCC2998 cells assessed as cell growth at 1 uM after 48 hrs by sulforhodamine B assay; type: functional; conditions: HCC 2998, 48 h, read-out: Activity
[16] = tested on: HCC 2998; experiment: Cytotoxicity against human HCC2998 cells assessed as cell growth at 0.001 uM after 48 hrs by sulforhodamine B assay; type: functional; conditions: HCC 2998, 48 h, read-out: Activity
[17] = tested on: PC-3; experiment: Cytotoxicity against human PC3 cells assessed as cell growth at 0.001 uM after 48 hrs by sulforhodamine B assay; type: functional; conditions: PC-3, 48 h, read-out: Activity
[18] = Cytotoxicity against human RPMI8266 cells assessed as cell growth at 0.01 uM after 48 hrs by sulforhodamine B assay; type: functional; conditions: read-out: Activity
[19] = tested on: HOP-92; experiment: Cytotoxicity against human HOP92 cells assessed as cell growth at 0.001 uM after 48 hrs by sulforhodamine B assay; type: functional; conditions: HOP-92, 48 h, read-out: Activity
[20] = tested on: MCF7; experiment: Cytotoxicity against human MCF7 cells assessed as cell growth at 1 uM after 48 hrs by sulforhodamine B assay; type: functional; conditions: MCF7, 48 h, read-out: Activity
[21] = tested on: HOP-92; experiment: Cytotoxicity against human HOP92 cells assessed as cell growth at 100 nM after 48 hrs by sulforhodamine B assay; type: functional; conditions: HOP-92, 48 h, read-out: Activity
[22] = molecular target: Fibroblast growth factor receptor 1 (Homo sapiens) (UniProt P11362); experiment: Inhibition of FGFR1 at 10 uM by HotSpot assay
Sequence of Fibroblast growth factor receptor 1 (Homo sapiens) (P11362 22-822 limits assumed): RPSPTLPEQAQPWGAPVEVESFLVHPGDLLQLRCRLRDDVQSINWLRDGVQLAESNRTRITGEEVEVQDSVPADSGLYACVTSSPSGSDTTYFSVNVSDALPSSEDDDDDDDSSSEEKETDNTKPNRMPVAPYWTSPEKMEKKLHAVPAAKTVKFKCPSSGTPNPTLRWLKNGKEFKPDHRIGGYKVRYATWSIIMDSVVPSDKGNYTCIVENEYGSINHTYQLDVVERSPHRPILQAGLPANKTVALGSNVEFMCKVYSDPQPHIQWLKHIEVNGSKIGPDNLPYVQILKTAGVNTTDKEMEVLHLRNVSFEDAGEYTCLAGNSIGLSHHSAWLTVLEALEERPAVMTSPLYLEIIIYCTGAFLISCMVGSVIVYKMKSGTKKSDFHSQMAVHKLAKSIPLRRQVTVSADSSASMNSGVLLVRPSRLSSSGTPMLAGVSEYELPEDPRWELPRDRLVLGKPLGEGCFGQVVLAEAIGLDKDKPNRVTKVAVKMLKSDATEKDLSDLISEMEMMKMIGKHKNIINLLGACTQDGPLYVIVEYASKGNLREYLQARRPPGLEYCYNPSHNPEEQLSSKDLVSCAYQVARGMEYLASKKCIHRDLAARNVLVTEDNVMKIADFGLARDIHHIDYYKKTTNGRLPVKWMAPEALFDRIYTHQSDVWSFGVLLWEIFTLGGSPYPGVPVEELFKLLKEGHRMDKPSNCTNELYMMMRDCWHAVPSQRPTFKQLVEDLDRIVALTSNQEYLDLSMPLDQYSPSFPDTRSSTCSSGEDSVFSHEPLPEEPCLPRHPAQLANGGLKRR

[23] = molecular target: Macrophage-stimulating protein receptor (Homo sapiens) (UniProt Q04912); experiment: Inhibition of RON at 10 uM by HotSpot assay
[24] = molecular target: Dual specificity mitogen-activated protein kinase kinase 1 (Homo sapiens) (UniProt Q02750); experiment: Inhibition of MEK1 at 10 uM by HotSpot assay
Sequence of Dual specificity mitogen-activated protein kinase kinase 1 (Homo sapiens) (Q02750 whole entry): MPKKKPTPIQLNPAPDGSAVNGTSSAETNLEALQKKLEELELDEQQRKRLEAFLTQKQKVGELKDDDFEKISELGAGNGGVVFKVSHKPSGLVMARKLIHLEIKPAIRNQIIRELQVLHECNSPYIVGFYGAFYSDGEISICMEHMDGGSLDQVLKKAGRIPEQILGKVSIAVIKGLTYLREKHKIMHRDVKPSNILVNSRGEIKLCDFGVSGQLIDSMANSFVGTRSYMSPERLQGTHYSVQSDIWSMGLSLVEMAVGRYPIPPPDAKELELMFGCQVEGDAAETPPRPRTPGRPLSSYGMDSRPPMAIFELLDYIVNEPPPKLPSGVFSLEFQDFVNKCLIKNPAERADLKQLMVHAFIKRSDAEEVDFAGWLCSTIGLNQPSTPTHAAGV

[25] = molecular target: High affinity nerve growth factor receptor (Homo sapiens) (UniProt P04629); experiment: Inhibition of NTRK1 at 10 uM by HotSpot assay
Sequence of High affinity nerve growth factor receptor (Homo sapiens) (P04629 33-796 limits assumed): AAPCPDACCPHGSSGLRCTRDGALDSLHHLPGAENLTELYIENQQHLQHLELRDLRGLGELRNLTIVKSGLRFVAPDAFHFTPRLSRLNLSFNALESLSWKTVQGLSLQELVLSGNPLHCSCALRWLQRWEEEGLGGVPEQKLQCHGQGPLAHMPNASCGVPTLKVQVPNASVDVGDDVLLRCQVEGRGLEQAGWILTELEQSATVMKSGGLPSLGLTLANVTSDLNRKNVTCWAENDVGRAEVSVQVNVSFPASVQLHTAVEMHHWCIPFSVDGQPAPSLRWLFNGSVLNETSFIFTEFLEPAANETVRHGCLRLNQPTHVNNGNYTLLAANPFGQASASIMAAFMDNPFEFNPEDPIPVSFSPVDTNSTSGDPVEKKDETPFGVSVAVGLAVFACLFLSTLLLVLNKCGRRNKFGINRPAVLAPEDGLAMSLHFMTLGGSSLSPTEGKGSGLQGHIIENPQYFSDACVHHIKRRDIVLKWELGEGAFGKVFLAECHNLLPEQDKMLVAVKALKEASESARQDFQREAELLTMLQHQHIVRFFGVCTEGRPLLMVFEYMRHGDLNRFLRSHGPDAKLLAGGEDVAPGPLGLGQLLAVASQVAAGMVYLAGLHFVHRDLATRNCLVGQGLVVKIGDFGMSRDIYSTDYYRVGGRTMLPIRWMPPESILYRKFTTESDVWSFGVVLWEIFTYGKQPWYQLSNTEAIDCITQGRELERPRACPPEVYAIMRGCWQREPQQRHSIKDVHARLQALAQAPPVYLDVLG

[26] = molecular target: Mitogen-activated protein kinase 14 (Homo sapiens) (UniProt Q16539); experiment: Inhibition of p38alpha at 10 uM by HotSpot assay
Sequence of Mitogen-activated protein kinase 14 (Homo sapiens) (Q16539 whole entry): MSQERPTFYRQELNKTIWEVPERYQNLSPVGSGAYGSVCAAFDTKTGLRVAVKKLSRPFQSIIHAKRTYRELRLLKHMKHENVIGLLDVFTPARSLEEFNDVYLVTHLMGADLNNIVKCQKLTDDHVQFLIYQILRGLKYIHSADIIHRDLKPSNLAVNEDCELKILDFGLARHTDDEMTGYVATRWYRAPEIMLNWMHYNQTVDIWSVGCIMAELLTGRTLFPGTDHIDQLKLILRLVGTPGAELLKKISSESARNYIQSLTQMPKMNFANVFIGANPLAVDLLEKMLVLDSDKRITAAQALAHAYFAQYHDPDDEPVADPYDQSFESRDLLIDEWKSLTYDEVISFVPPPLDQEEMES

[27] = molecular target: Calcium/calmodulin-dependent protein kinase type II subunit beta (Homo sapiens) (UniProt Q13554); experiment: Inhibition of CAMK2B at 10 uM by HotSpot assay
[28] = molecular target: Tyrosine-protein kinase ABL1 (Homo sapiens) (UniProt P00519); experiment: Inhibition of ABL1 at 10 uM by HotSpot assay
[29] = molecular target: [Pyruvate dehydrogenase (acetyl-transferring)] kinase isozyme 1, mitochondrial (Homo sapiens) (UniProt Q15118); experiment: Inhibition of PDK1 at 10 uM by HotSpot assay
[30] = molecular target: Angiopoietin-1 receptor (Homo sapiens) (UniProt Q02763); experiment: Inhibition of TIE2 at 10 uM by HotSpot assay
[31] = molecular target: Ephrin type-A receptor 1 (Homo sapiens) (UniProt P21709); experiment: Inhibition of EPHA1 at 10 uM by HotSpot assay
[32] = molecular target: Myotonin-protein kinase (Homo sapiens) (UniProt Q09013); experiment: Inhibition of DMPK at 10 uM by HotSpot assay
[33] = molecular target: Tyrosine-protein kinase Yes (Homo sapiens) (UniProt P07947); experiment: Inhibition of YES1 at 10 uM by HotSpot assay
[34] = molecular target: Serine/threonine-protein kinase pim-1 (Homo sapiens) (UniProt P11309); experiment: Inhibition of PIM1 at 10 uM by HotSpot assay
Sequence of Serine/threonine-protein kinase pim-1 (Homo sapiens) (P11309 whole entry, looked up): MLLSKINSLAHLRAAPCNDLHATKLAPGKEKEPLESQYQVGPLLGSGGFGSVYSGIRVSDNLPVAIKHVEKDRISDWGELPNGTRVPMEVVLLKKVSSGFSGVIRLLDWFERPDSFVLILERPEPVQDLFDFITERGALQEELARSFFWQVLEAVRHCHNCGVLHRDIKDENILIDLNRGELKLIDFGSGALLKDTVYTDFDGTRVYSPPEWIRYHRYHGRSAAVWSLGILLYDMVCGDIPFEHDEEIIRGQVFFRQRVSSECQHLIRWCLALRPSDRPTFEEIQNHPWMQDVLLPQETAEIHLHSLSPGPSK

[35] = molecular target: Homeodomain-interacting protein kinase 1 (Homo sapiens) (UniProt Q86Z02); experiment: Inhibition of HIPK1 at 10 uM by HotSpot assay
[36] = molecular target: Epidermal growth factor receptor (Homo sapiens) (UniProt P00533); experiment: Inhibition of EGFR at 10 uM by HotSpot assay
[37] = molecular target: Mast/stem cell growth factor receptor Kit (Homo sapiens) (UniProt P10721); experiment: Inhibition of c-Kit at 10 uM by HotSpot assay
Sequence of Mast/stem cell growth factor receptor Kit (Homo sapiens) (P10721 whole entry): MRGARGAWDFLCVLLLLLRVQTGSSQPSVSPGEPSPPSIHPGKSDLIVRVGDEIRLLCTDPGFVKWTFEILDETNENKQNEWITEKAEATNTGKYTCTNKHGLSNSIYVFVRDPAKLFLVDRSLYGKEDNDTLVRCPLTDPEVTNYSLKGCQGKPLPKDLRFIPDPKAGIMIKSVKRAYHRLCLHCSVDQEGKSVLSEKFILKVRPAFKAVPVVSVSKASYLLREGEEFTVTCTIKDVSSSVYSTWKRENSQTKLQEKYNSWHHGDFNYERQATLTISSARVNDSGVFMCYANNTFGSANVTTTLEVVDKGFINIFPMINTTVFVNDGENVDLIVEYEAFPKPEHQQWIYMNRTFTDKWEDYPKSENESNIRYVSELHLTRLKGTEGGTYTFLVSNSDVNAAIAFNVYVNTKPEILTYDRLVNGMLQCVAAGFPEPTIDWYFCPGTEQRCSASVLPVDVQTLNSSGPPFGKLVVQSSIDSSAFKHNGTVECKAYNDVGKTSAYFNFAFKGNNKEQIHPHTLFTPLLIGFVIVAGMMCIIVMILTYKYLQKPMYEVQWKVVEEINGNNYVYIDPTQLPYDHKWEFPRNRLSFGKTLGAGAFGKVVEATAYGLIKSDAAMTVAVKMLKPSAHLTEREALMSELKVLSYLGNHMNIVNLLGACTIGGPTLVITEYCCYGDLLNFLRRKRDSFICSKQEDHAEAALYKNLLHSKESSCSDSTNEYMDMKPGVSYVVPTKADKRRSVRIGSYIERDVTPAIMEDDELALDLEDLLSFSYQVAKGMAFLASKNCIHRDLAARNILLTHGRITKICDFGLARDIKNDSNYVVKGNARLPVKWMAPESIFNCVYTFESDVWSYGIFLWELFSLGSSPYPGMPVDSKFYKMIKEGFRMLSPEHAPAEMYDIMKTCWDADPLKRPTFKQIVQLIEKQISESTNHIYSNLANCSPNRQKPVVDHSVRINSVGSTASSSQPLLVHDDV

[38] = molecular target: Receptor-type tyrosine-protein kinase FLT3 (Homo sapiens) (UniProt P36888); experiment: Inhibition of FLT3 at 10 uM by HotSpot assay
Sequence of Receptor-type tyrosine-protein kinase FLT3 (Homo sapiens) (P36888 whole entry): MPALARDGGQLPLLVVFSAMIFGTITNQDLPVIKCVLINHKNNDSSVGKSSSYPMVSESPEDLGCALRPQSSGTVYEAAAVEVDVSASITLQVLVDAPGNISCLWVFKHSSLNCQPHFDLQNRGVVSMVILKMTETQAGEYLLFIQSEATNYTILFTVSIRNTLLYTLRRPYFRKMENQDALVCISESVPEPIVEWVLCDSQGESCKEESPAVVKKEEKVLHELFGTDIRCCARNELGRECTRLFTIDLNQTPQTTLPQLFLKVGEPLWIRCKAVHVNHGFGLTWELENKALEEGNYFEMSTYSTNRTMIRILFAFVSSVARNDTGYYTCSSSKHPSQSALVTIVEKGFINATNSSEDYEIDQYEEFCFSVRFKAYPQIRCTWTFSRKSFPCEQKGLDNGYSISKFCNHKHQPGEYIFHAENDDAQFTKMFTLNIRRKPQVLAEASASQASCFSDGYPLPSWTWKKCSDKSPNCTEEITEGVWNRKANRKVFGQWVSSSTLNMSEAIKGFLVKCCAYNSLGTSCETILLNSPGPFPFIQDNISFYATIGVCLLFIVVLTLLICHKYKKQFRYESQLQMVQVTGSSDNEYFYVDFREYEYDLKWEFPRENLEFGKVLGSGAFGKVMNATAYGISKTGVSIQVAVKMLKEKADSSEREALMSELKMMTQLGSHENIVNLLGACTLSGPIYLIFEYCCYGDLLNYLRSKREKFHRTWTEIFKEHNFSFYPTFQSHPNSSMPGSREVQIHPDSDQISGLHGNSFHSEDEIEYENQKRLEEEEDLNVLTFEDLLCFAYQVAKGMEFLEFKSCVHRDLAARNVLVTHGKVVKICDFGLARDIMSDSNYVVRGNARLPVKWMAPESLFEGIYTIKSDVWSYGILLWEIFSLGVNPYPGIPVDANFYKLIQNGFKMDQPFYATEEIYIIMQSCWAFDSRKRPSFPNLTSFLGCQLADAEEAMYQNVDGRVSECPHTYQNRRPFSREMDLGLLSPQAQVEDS

[39] = molecular target: Tyrosine-protein kinase Lyn (Homo sapiens) (UniProt P07948); experiment: Inhibition of LYN at 10 uM by HotSpot assay
[40] = molecular target: Mitogen-activated protein kinase 1 (Homo sapiens) (UniProt P28482); experiment: Inhibition of MAPK1 at 10 uM by HotSpot assay
Sequence of Mitogen-activated protein kinase 1 (Homo sapiens) (P28482 whole entry): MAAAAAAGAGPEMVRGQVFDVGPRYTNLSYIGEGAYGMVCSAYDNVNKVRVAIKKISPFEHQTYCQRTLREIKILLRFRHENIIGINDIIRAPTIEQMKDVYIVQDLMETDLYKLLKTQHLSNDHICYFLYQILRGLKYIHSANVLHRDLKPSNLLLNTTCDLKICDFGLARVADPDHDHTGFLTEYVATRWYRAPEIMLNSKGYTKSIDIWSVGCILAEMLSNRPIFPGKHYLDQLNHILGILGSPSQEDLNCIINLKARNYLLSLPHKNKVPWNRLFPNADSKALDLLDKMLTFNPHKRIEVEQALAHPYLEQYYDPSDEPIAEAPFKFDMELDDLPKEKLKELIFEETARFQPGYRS

SMILES: CC(=O)c1ccccc1-c1ccc(-c2ccnc(NC(=O)Nc3cc(N4CCOCC4)cc(C(F)(F)F)c3)n2)cn1
- growth at 0.001 µM [1]: 94%
- growth at 10 µM [2]: 71%
- growth at 0.1 µM [3]: 96%
- growth at 10 µM [4]: 91%
- growth at 10 µM [5]: 97%
- growth at 0.01 µM [6]: 102%
- GI50 [7]: > 100 µM
- TGI [7]: > 100 µM
- CC50 ([7]; read-out: LC50 (the source's name)): > 100 µM
- growth at 10 µM [8]: 93%
- growth at 0.1 µM [9]: 92%
- growth at 0.1 µM [10]: 83%
- growth at 1 µM [11]: 78%
- growth at 0.01 µM [12]: 108%
- growth at 0.001 µM [13]: 94%
- growth at 0.01 µM [14]: 89%
- growth at 1 µM [15]: 114%
- growth at 0.001 µM [16]: 110%
- growth at 0.001 µM [17]: 101%
- growth at 0.01 µM [18]: 104%
- growth at 0.001 µM [19]: 88%
- growth at 1 µM [20]: 90%
- growth at 0.1 µM [21]: 91%

SMILES: CC(=O)Nc1cccc(-c2ccc(-c3ccnc(NC(=O)Nc4cc(C(F)(F)F)cc(C(F)(F)F)c4)n3)cn2)c1.Cl
- inhibition [22]: < 50%
- inhibition [23]: < 50%
- inhibition [24]: < 50%
- inhibition [25]: < 50%
- inhibition [26]: < 50%
- inhibition [27]: < 50%
- inhibition [28]: 70%
- inhibition [29]: < 50%
- inhibition [30]: < 50%
- inhibition [31]: < 50%
- inhibition [32]: < 50%
- inhibition [33]: < 50%
- inhibition [34]: 60%
- inhibition [35]: < 50%
- inhibition [36]: < 50%
- inhibition [37]: < 50%
- inhibition [38]: 50%
- inhibition [39]: < 50%
- inhibition [40]: < 50%
